# Shown are actives, neighbours in structure and some others; about 6.1% of the full set was active somewhere.
# RAM inhibit: inhibitors of the yeast RAM network; S. cerevisiae dse1pr::URA3 reporter, 5-FOA growth OD615, 2 d; analog-sensitive cbk1-as2 kinase mutant strain; inhibition, % at 50 µM; 190,000 tested, 1.8% active; AID 868;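 active = inhibition above a set limit, 3 SD over mean compound inhibition, cut at about 8.4% in these data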;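 also: 0% = DMSO-only wells with no growth and 100% = 10 µM 1-NA-PP1 full growth; inhibition rescues growth on 5-FOA so higher OD means more RAM inhibition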
# WT yeast gro inh: growth inhibition of WT yeast, mitochondrial fusion screen | mitochondrial fusion phenotypic screen, WT strain | inhibition, % at 10 µM | 190,000 tested, 2.1% active | AID 1362; in the data active = inhibition above about 58%; tested in S. cerevisiae
# Measles CPE: protection of cells from measles virus | Measles virus-infected cells, CPE protection, absorbance | protection (pct of control), % at 4 µM | 140,000 tested, 1.5% active; in the data active = protection mostly above about 24%, no sharp cut-off; inactive = mostly below about 26%
# BB579 growth dn: yeast BB579 growth reduction in restrictive medium | S. cerevisiae BB579 growth, OD615, 48 h | 140,000 tested, 0.51% active | AID 804 | inhibition, % at 10 µM;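 active = inhibition above a set limit, 3 SD over the mean compound inhibition, cut at about 44% in these data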
#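 System: Saccharomyces cerevisiae DeaD strain BB579, replicative lifespan model yeast. Buffer or medium: restrictive glucose-based CSMM-D medium. Doses: one dose, 10 µM compound with 0.25% DMSO. Timing: 4 h preincubation and 48 h exposure at 30 °C. Detection: turbidity as optical density at 615 nm. Benchmarks: amphotericin B 10 µg/mL, positive.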
# Yeast lifespan up: extends the lifespan of yeast; inhibition of the nicotinamide effect, % at 10 µM; 130,000 tested, 0.68% active; S. cerevisiae growth with nicotinamide, OD615; deaD strain in restrictive glucose medium;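 active = inhibition above a set limit, placed 3 SD over the median of all compounds, cut at about 26% in these data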;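 also: 0% = nicotinamide-treated wells and 100% = cells grown without nicotinamide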
#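 Buffer or medium: CSMM-D glucose medium, restrictive; test system: modified budding yeast, DeaD strain; compound: single dose 10 µM compound, 0.25% DMSO; schedule: culture preincubation 4 h, compound exposure 48 h, both 30 °C; detection: optical density (absorbance) at 615 nm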
# hDAT+cocaine: modulates human dopamine transporter uptake under cocaine | B-score at 10 µM | Q01959 | LLC-PK1 hDAT cells, [14C]-dopamine uptake with cocaine IC80; actives deviate in either direction | 110,000 tested, 1.3% active;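 active = Z score or B-score, a plate-position-corrected score, falls beyond the plate's 99.7% confidence bounds, in either direction; inactive = both scores lie inside the 99.7% bounds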;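 also: scored against the spread of the other compound wells on the same plate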
# Target sequence (Q01959 whole entry, looked up): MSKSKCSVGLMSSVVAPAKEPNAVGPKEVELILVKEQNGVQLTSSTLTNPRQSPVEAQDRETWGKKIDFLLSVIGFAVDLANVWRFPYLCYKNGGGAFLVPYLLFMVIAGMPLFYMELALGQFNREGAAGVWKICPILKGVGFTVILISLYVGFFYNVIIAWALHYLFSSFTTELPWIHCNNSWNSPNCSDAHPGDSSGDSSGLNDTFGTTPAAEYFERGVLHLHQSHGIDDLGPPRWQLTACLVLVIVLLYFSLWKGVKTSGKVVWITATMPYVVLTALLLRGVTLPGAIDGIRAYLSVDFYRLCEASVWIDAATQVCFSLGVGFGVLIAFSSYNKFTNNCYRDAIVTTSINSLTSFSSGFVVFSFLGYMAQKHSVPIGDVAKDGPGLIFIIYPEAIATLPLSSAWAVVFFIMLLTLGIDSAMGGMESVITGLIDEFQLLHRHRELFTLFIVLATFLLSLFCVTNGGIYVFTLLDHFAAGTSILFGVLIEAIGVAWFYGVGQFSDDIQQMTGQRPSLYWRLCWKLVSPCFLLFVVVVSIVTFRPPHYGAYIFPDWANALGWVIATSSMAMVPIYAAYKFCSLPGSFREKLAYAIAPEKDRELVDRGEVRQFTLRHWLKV
# RAM 5-FOA: RAM network inhibitors in efflux-deficient yeast. 1,200 tested, under 10 active. shares compounds with RAM inhibit. S. cerevisiae efflux-deficient reporter strain, 5-FOA growth OD615, 2 days. AID 1305. max inhibition, %; call rule not given here;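 also: plate controls were vehicle for no effect and reference inhibitor for full effect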
# Starred values were filed as active, the others as inactive; x = no result given.
SMILES,RAM inhibit,WT yeast gro inh,Measles CPE,BB579 growth dn,Yeast lifespan up,hDAT+cocaine,RAM 5-FOA
Cc1cc(C)cc(N(C(=O)c2sc(C)nc2C)C(C(=O)NC(C)(C)C)c2ccncc2)c1 (stereo not given),2,-17,x,x,x,x,x
Clc1cccc(Cl)c1CSc1nnc(-c2sccc2-n2cccc2)o1,17*,51,29,-19,-9,0.35,3
COCCNC(=S)N(CCc1c(C)[nH]c2ccc(F)cc12)Cc1cccs1,12*,34,x,x,x,x,1
Cc1ccc(NC(=S)Nc2cccc3cnccc23)cc1,0,48,x,x,x,x,x
COc1ccc(NC(=O)CSc2nnc(-c3ccccc3Cl)n2Cc2ccco2)c(OC)c1,-1,4,14,-17,-10,0.11,x
Cc1ccc(-c2cc(C(F)F)n3ncc(C(=O)N4CCN(c5cccc(C)c5C)CC4)c3n2)cc1,4,-3,4,-36,-5,0.81,x
COc1ccc(O[C@H]2C=C[C@@H](c3ccccc3)O[C@@H]2CO/N=C(\C)CCC(=O)OC[C@H]2O[C@H](c3ccccc3)C=C[C@@H]2Oc2ccc(OC)cc2)cc1,25*,-8,4,-52,3,x,6
Cc1ccccc1NS(=O)(=O)c1cc(C(=O)NCCSC2CCCCC2)ccc1C,13*,-5,6,-26,-16,0.12,3
Cc1cccc(C(=O)Nc2cccc(OC(=O)c3cccc(C)c3)c2)c1,14*,33,1,-22,-12,0.052,5
CCc1cc2c(Sc3nc4ccccc4s3)ncnc2s1,13*,10,9,2,-15,0.31,2
Fc1ccc(-n2c(-c3ccc4ccccc4n3)n[nH]c2=S)cc1,2,-3,x,x,x,x,x
Cc1ccc2[nH]c(=O)cc(C(=O)OCC(=O)c3ccccc3)c2c1,15*,7,9,-22,-3,x,1
CCOc1cc(NC(=O)C2CC2)c(OCC)cc1NC(=O)CCn1nnc2ccccc21,2,-13,8,-53,3,x,x
CN(CCOc1ccccc1)S(=O)(=O)c1ccc2oc3ccccc3c2c1,15*,28,10,-42,3,-0.79,7
Cc1oc2ccc(OC(=O)c3cccs3)cc2c1C(=O)OC(C)C,14*,71*,4,-48,-3,x,1
CCCn1c(N)c(NCCN2CCOCC2)c(=O)n(CC(=O)NCc2ccccc2)c1=O,1,-5,x,x,x,x,x
CCCC1C2C(=O)N(c3ccccc3)C(=O)C2ON1c1ccccc1 (stereo not given),1,-19,8,-8,0,-0.42,x
COC(=O)C/C=C/[C@@H](C)[C@@H](/C=N/O[C@@H](C)c1cn([C@H](CO)Cc2ccccc2)nn1)NS(=O)(=O)c1ccc(C)cc1,0,14,14,-1,2,x,x
Cc1cc2oc(C(=O)Nc3ccc(S(=O)(=O)N4CCCC(C)C4)cc3)cc(=O)c2cc1Cl (stereo not given),2,-3,7,-42,-3,x,x
C=CCn1c(SCC(=O)Nc2ccccc2C)nnc1-c1ccncc1,14*,-8,-2,12,-7,0.011,2
Nc1cc(=O)[nH]c(SCC(=O)Nc2ncc(C(F)(F)F)cc2Cl)n1,-1,-7,x,x,x,x,x
Cc1ccc(C(c2nnnn2C2CCCC2)N2CCc3ccccc32)cc1 (stereo not given),12*,12,15,-45,-7,x,4
Cc1[nH]c(=O)[nH]c(=O)c1S(=O)(=O)N(CC(C)C)CC(C)C,0,3,x,x,x,x,x
NC(=O)CSc1nnc(-c2ccccc2Br)n1-c1cccc(C(F)(F)F)c1,1,-6,11,-10,-5,x,x
O=C(NCCCN1CCN(c2cccc(Cl)c2)CC1)c1nc(-c2ccncc2)no1,0,0,4,-59,-2,1.1,x
SMILES,RAM inhibit,WT yeast gro inh,Measles CPE,BB579 growth dn,Yeast lifespan up,hDAT+cocaine,RAM 5-FOA
Cc1ccc(C(O)(C(=O)NNc2ccc3ccccc3n2)c2ccc(C)cc2)cc1,1,-8,11,-18,2,x,x
CCN1/C(=C/C=C/C=C/c2sc3ccccc3[n+]2CC)Sc2ccccc21,22*,86,0,84*,14,-0.72,9
CC1Cc2ccccc2N1C(=O)CSc1nnc2c(n1)[nH]c1ccc(F)cc12 (stereo not given),1,9,7,-6,x,0.26,x
COc1ccc(CCN(Cc2cccs2)S(=O)(=O)c2ccc(C(=O)O)cc2)cc1OC,13*,-11,x,x,x,x,2
CCC(C(=O)Nc1cccc(C(=O)O)c1C)c1ccccc1 (stereo not given),1,-1,x,x,x,x,x
COc1ccc(C(=O)/C=C/c2ccc(O)cc2)c(O)c1CC=C(C)C,24*,87*,25*,-27,-7,-0.9,2
CC1(C)CC(=O)C(C=Nc2ccccc2)=C(O)C1,1,11,11,-37,-2,0.12,x
C=CCn1c(SCCC)nc2sc3c(c2c1=O)CCc1ccccc1-3,15*,24,20,-25,5,x,3
CNC(=S)N1N=C(c2ccc(C)cc2)CC1c1ccc(Br)cc1 (stereo not given),21*,58*,15,-56,-6,1.1,2
COc1cc(/C=N/n2cnnc2)ccc1OCc1ccc(C)cc1,7,29,2,-44,-5,0.018,x
CCCCCCn1c(=O)c(C(=O)N/N=C/c2cccc(F)c2)c(O)c2ccccc21,16*,-22,x,x,x,x,5
Cc1cccc(OCCn2c(-c3ccco3)nc3ccccc32)c1,2,-7,4,-13,-10,0.064,x
FC(F)Sc1ccc(NC(=S)NC(c2ccccc2)c2ccccc2)cc1,19*,85*,x,x,x,x,4
COc1ccc(C(c2nnnn2Cc2cccs2)N2CCN(c3ccccc3F)CC2)cc1OC (stereo not given),0,14,13,-6,-4,-0.53,x
CCCN(C(=S)Nc1ccccc1)C1CCS(=O)(=O)C1 (stereo not given),0,12,12,-2,-2,0.19,x
COc1ccc(Cn2nnc(C(=O)Nc3ccc(F)cc3)c2N)cc1,1,-15,6,-24,-11,2.2,x
Cc1ccc(C(=O)NCCSCc2ccc(Cl)cc2Cl)cc1[N+](=O)[O-],14*,38,7,-39,2,x,1
CCN(Cc1ccccc1)S(=O)(=O)c1ccc(S(=O)(=O)N(Cc2cccc(OC)c2)CC2CCCO2)cc1 (stereo not given),16*,12,23,-51,-1,-0.012,6
C=CCn1c(O)c(C(CC)=Nc2ccccc2NC(=O)CC)c(=O)[nH]c1=O,0,1,18,1,0,-0.17,x
CCC(CC)=NNc1cccc([N+](=O)[O-])c1,1,18,3,-13,-3,x,x
CCCCn1c(=O)c(CCC(=O)OC(C)C(=O)Nc2cccc(Cl)c2Cl)nc2ccccc21 (stereo not given),16*,13,19,-11,5,x,1
O=C(CCn1cnnn1)Nc1ccc(Cl)c(Cl)c1,2,-7,x,x,x,x,x

# High-throughput results (PubChem)
